Data from ChEMBL document CHEMBL3091412, “Discovery of an irreversible HCV NS5B polymerase inhibitor” (Bioorg Med Chem Lett, 2013).

Assays:
[1] = Oral bioavailability in Sprague-Dawley rat at 10 mg/kg; assay type: ADME, organism-based; settings: in vivo
[2] = Oral bioavailability in beagle dog at 3 mg/kg; assay type: ADME, organism-based, Canis lupus familiaris; settings: in vivo
Outline: (§1)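 The compound was given as a crystalline sodium salt. Pharmacokinetics were studied in Sprague Dawley rats, Cynomolgus monkeys and Beagle dogs after oral (PO) and IV dosing. Oral exposure was read as AUC, and the oral dose was 3 mpk in monkeys and dogs. Volume of distribution was taken at steady state.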

[3] = Volume of distribution at steady state in beagle dog; assay type: ADME, organism-based, Canis lupus familiaris; settings: in vivo, read-out: Vdss; outline: as §1
[4] = Half life in iv dosed beagle dog; assay type: ADME, organism-based, Canis lupus familiaris; settings: in vivo
[5] = AUC in beagle dog at 3 mg/kg, po; assay type: ADME, organism-based, Canis lupus familiaris; design: dose 3 mg/kg, route oral; settings: plasma
Outline: (§2)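 Given orally as crystalline sodium salt; plasma AUC determined in Sprague Dawley rats (10 mpk), Cynomolgus monkeys (3 mpk) or Beagle dogs (3 mpk).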

[6] = AUC in cynomolgus monkey at 3 mg/kg, po; assay type: ADME, organism-based, Macaca fascicularis; design: dose 3 mg/kg, route oral; settings: plasma; outline: as §2
[7] = Ratio of drug uptake in brain to plasma of Sprague-Dawley rat at 10 mg/kg, po; assay type: ADME, organism-based; design: dose 10 mg/kg, route oral; settings: read-out: BPR
Outline: (§3)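 Crystalline sodium salt given orally at 10 mg/kg to fasted male Sprague Dawley rats. Liver and brain uptake were measured and reported as the mean tissue-to-plasma ratio.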

[8] = Half life in iv dosed cynomolgus monkey; assay type: ADME, organism-based, Macaca fascicularis; settings: in vivo
[9] = Plasma protein binding in human; assay type: ADME, cell-free; settings: read-out: PPB (converted)
[10] = Volume of distribution at steady state in cynomolgus monkey; assay type: ADME, organism-based, Macaca fascicularis; settings: in vivo, read-out: Vdss; outline: as §1
[11] = Half life in iv dosed Sprague-Dawley rat; assay type: ADME, organism-based; settings: in vivo
[12] = Volume of distribution at steady state in Sprague-Dawley rat; assay type: ADME, organism-based; settings: in vivo, read-out: Vdss; outline: as §1
[13] = Clearance in Sprague-Dawley rat; assay type: ADME, organism-based; settings: in vivo
[14] = Clearance in beagle dog; assay type: ADME, organism-based, Canis lupus familiaris; settings: in vivo
[15] = Clearance in cynomolgus monkey; assay type: ADME, organism-based, Macaca fascicularis; settings: in vivo
[16] = Ratio of drug uptake in liver to plasma of Sprague-Dawley rat at 10 mg/kg, po; assay type: ADME, organism-based; design: dose 10 mg/kg, route oral; outline: as §3
[17] = Plasma protein binding in beagle dog; assay type: ADME, cell-free, Canis lupus familiaris; settings: read-out: PPB (converted)
[18] = Plasma protein binding in cynomolgus monkey; assay type: ADME, cell-free, Macaca fascicularis; settings: read-out: PPB (converted)
[19] = Plasma protein binding in Sprague-Dawley rat; assay type: ADME, cell-free; settings: read-out: PPB (converted)
[20] = Oral bioavailability in cynomolgus monkey at 3 mg/kg; assay type: ADME, organism-based, Macaca fascicularis; settings: in vivo; outline: as §1
[21] = AUC in Sprague-Dawley rat at 10 mg/kg, po; assay type: ADME, organism-based; design: dose 10 mg/kg, route oral; settings: plasma; outline: as §2

Q: Which results are given for Cc1cc2c(-c3ccc[nH]c3=O)c(C(=O)[O-])n(Cc3cc4ccccc4nc3Cl)c2cc1F.[Na+]?
A: bioavailability [1]: 14%; bioavailability [2]: 38%; Vd [3]: 1.7 L/kg; half-life [4]: 2 h; AUC [5]: 3.2 µM·h; AUC [6]: 11.5 µM·h; Kp [7]: < 0.01; half-life [8]: 5 h; fraction unbound [9]: 0.003; Vd [10]: 1.2 L/kg; half-life [11]: 7 h; Vd [12]: 0.3 L/kg; clearance [13]: 1.5 mL/min/kg; clearance [14]: 13 mL/min/kg; clearance [15]: 3.5 mL/min/kg; Kp [16]: 0.4; fraction unbound [17]: 0.004; fraction unbound [18]: 0.005; fraction unbound [19]: 0.002; bioavailability [20]: 38%; AUC [21]: 35 µM·h
